Bioassay records: PubChem BioAssay, Johns Hopkins Ion Channel Center
TRPC4 PAM: positive allosteric modulators of TRPC4, primary screen, cell-based, mouse TRPC4beta, HEK293 mu-opioid, Fluo-4 calcium | Short transient receptor potential channel 4 (Mus musculus), Q9QUQ5 | DAMGO EC20, Fluo-4 Ca2+ flux; active compounds read high | B-score at 10 µM | hit rate 0.42% among 310,000;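 active = B-score of calcium response area above 5 SD of library B-scores, with initial fluorescence ratio within 5 SD of library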
Target sequence (Q9QUQ5 whole entry, looked up): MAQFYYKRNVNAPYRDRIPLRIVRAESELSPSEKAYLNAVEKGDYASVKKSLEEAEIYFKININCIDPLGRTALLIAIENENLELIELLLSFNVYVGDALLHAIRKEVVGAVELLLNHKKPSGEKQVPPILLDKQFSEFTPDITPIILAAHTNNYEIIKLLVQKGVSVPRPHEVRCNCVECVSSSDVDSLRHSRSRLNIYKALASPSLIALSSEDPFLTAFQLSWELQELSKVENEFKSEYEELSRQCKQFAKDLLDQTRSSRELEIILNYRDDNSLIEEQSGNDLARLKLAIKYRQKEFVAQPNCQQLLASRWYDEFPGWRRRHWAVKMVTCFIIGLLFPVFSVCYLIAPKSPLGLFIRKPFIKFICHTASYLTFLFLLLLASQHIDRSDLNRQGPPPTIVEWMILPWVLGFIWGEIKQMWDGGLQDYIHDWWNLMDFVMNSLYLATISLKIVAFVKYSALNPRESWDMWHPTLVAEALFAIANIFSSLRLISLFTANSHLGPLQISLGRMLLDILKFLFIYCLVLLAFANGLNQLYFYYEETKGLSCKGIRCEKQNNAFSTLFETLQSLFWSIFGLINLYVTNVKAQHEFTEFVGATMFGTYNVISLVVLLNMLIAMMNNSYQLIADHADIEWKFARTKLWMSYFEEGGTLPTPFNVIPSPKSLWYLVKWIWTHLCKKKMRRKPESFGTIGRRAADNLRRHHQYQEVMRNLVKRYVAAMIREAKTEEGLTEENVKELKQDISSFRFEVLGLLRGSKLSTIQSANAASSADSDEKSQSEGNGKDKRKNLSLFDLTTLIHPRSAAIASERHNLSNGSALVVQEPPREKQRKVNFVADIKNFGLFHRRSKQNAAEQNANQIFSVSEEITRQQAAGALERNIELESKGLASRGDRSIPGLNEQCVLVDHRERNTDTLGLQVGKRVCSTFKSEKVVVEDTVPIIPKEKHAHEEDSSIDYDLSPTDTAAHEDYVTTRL
TRPC6 activator: mouse TRPC6 channel activators, primary screen, cell-based, HEK293, membrane potential dye | hit rate 0.13% among 310,000 | Short transient receptor potential channel 6 (Mus musculus), Q61143 | HEK293-TRPC6 membrane potential dye fluorescence; active compounds read high | B-score at 10 µM;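 active = B-score of the integrated fluorescence ratio above library mean plus 3 SD, and starting fluorescence ratio within library mean plus 5 SD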;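 also: higher score means more depolarization so channel activation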
TRPC4 act: activators of mouse TRPC4 channel, primary screen, Fluo4 calcium, HEK293 TRPC4beta/mu-opioid cells; hit rate 0.49% among 310,000; Fluo4 calcium fluorescence; active compounds read high; B-score at 10 µM; AID 2237, 2010; Short transient receptor potential channel 4 (Mus musculus), Q9QUQ5;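 active = B-score above 5 SD of library B-scores, and initial fluorescence ratio not above library mean plus 5 SD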;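 also: positive B-score marks a calcium rise read as TRPC4 activation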
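Incubation: 45 min room-temperature Fluo4 loading, 110 s read / System: HEK293 cells stably co-expressing mouse TRPC4beta and mu-opioid receptor / Signal: Fluo4 fluorescence, kinetic / Control set: buffer (low) and maximal DAMGO (high) / Measure: integrated baseline-normalised fluorescence ratio, converted to per-well B score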
TRPC4 inh: inhibitors of mouse TRPC4 channel, primary screen, Fluo4 calcium, HEK293 TRPC4beta/mu-opioid cells | Short transient receptor potential channel 4 (Mus musculus), Q9QUQ5 | DAMGO-evoked Fluo4 calcium flux; active compounds read low | B-score at 10 µM | hit rate 0.39% among 300,000 | AID 2247, 2010;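 active = B-score over 3 SD under the library average, no early fluorescence shift, positive overall ratio signal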
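Assay system: HEK293 cells with stable TRPC4beta plus mu-opioid receptor expression; Probe or stimulus: DAMGO in two steps, submaximal then maximal; Dosing: single-point compound dosing; Measured by: Fluo4 calcium-dye fluorescence, kinetic read; Read-out basis: B score from integrated Fluo4 fluorescence ratio.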
TRPC6 inh: mouse TRPC6 channel inhibitors, primary screen, cell-based, HEK293, membrane potential dye; AID 2553, 2010; B-score at 10 µM; hit rate 1.1% among 310,000; ACh-evoked depolarization; active compounds read low;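 active = B-score under library mean minus 3 SD, initial fluorescence not abnormally high, positive integrated signal ratio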;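 also: B-score derived from integrated fluorescence ratio over the kinetic read; more negative B-score means stronger inhibition of depolarization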
A number is an active result. Compounds with a hit are over-represented: about 2.3% of the library has one in this group of screens.

How did Cc1ccc(Cn2c(=N)c(C(=O)NCC3CCCO3)cc3c(=O)n4ccccc4nc32)cc1 (stereo not given) do in these assays?
TRPC4 PAM: 47; TRPC6 activator: inactive; TRPC4 act: inactive; TRPC4 inh: inactive; TRPC6 inh: inactive

Results for CC#CC(=O)NC1CCCN(C2Cc3ccccc3C2)C1 (stereo not given) ?
TRPC4 PAM: inactive; TRPC6 activator: inactive; TRPC4 act: inactive; TRPC4 inh: inactive; TRPC6 inh: inactive

What do the screens show for `Cc1nnc(SCCn2c(N3CCCCCC3)nc3c2c(=O)[nH]c(=O)n3C)s1`?
TRPC4 PAM: inactive; TRPC6 activator: inactive; TRPC4 act: inactive; TRPC4 inh: inactive; TRPC6 inh: inactive

What do the screens show for `OC12CCCCC1C(c1ccc3c(c1)OCO3)N(Cc1ccc(F)cc1)CC2` (stereo not given)?
TRPC4 PAM: inactive; TRPC6 activator: inactive; TRPC4 act: 48; TRPC4 inh: inactive; TRPC6 inh: inactive

What do the screens show for `O=C(NC(=S)NNC(=O)c1ccc(Cl)cc1Cl)c1cccnc1`?
TRPC4 PAM: inactive; TRPC6 activator: inactive; TRPC4 act: inactive; TRPC4 inh: inactive; TRPC6 inh: inactive

How did O=C(C[n+]1cc(-c2ccccc2)n2c1CCC2)c1cccs1 do in these assays?
TRPC4 PAM: inactive; TRPC6 activator: inactive; TRPC4 act: inactive; TRPC4 inh: inactive; TRPC6 inh: inactive

Results for O=C(Nc1ccccc1)C1=C[C@H](c2ccccc2)C[C@H](OCc2ccc(CO)cc2)O1 ?
TRPC4 PAM: 12; TRPC6 activator: inactive; TRPC4 act: inactive; TRPC4 inh: inactive; TRPC6 inh: inactive

How did CCOc1ccc(C2NC(=O)CCC2[N+](=O)[O-])cc1 (stereo not given) do in these assays?
TRPC4 PAM: inactive; TRPC6 activator: inactive; TRPC4 act: inactive; TRPC4 inh: inactive; TRPC6 inh: inactive

How did O=C(O)Cn1c(=O)c(F)cn(C2CCCO2)c1=O (stereo not given) do in these assays?
TRPC4 PAM: inactive; TRPC6 activator: inactive; TRPC4 act: inactive; TRPC4 inh: inactive; TRPC6 inh: inactive

How did Brc1ccc(CN2CCN(Cc3c[nH]c4ccccc34)CC2)cc1 do in these assays?
TRPC4 PAM: inactive; TRPC6 activator: inactive; TRPC4 act: inactive; TRPC4 inh: inactive; TRPC6 inh: inactive

What do the screens show for `Cn1c(/N=C/c2ccccc2[N+](=O)[O-])nc2ccccc21`?
TRPC4 PAM: 15; TRPC6 activator: inactive; TRPC4 act: inactive; TRPC4 inh: inactive; TRPC6 inh: inactive

How did COc1ccccc1S(=O)(=O)Nc1cc(C)nn1-c1ccc(C)cc1 do in these assays?
TRPC4 PAM: inactive; TRPC6 activator: inactive; TRPC4 act: inactive; TRPC4 inh: inactive; TRPC6 inh: inactive

What do the screens show for `O=C(Nc1ccccc1)C1=C[C@H](C2CCCCC2)C[C@H](OCc2ccc(CO)cc2)O1`?
TRPC4 PAM: 19; TRPC6 activator: inactive; TRPC4 act: inactive; TRPC4 inh: inactive; TRPC6 inh: inactive

What do the screens show for `O=C(COC(=O)CCCN1C(=O)c2cccc3cccc(c23)C1=O)Nc1cccc(C(F)(F)F)c1`?
TRPC4 PAM: inactive; TRPC6 activator: inactive; TRPC4 act: inactive; TRPC4 inh: inactive; TRPC6 inh: inactive

How did Cn1c(=O)[nH]c(=O)c2c1nc(N1CCN(Cc3ccccc3)CC1)n2CCCc1ccccc1 do in these assays?
TRPC4 PAM: inactive; TRPC6 activator: inactive; TRPC4 act: inactive; TRPC4 inh: inactive; TRPC6 inh: inactive

What do the screens show for `CCN1CCN(c2ccc(S(=O)(=O)N3CCCCC3)cc2NC(=O)C(C)Oc2ccc(F)cc2)CC1` (stereo not given)?
TRPC4 PAM: inactive; TRPC6 activator: inactive; TRPC4 act: 96; TRPC4 inh: inactive; TRPC6 inh: inactive

How did CCCNC(=O)c1c(O)c2cccc3c2n(c1=O)CCC3 do in these assays?
TRPC4 PAM: inactive; TRPC6 activator: inactive; TRPC4 act: inactive; TRPC4 inh: inactive; TRPC6 inh: inactive

How did CN1CCN(c2ccc(S(=O)(=O)N3CCCCC3)cc2NC(=O)COc2cccc(Cl)c2)CC1 do in these assays?
TRPC4 PAM: 13; TRPC6 activator: inactive; TRPC4 act: inactive; TRPC4 inh: inactive; TRPC6 inh: inactive

Results for O=C(NCc1ccccc1)C1=C[C@H](c2ccc(C(F)(F)F)cc2)C[C@H](OCc2ccc(CO)cc2)O1 ?
TRPC4 PAM: 19; TRPC6 activator: inactive; TRPC4 act: inactive; TRPC4 inh: inactive; TRPC6 inh: inactive

How did Cc1ccc(CN(C(=O)c2cc(=O)c3cc(Cl)c(C)cc3o2)C2CCS(=O)(=O)C2)cc1 (stereo not given) do in these assays?
TRPC4 PAM: 19; TRPC6 activator: inactive; TRPC4 act: inactive; TRPC4 inh: inactive; TRPC6 inh: inactive

What do the screens show for `O=S(=O)(c1cnccc1N1CCN(CCO)CC1)N1CCCCC1`?
TRPC4 PAM: inactive; TRPC6 activator: inactive; TRPC4 act: inactive; TRPC4 inh: inactive; TRPC6 inh: inactive

How did Cc1cccc(C)c1OC(=O)CN1C(=O)c2ccccc2C1=O do in these assays?
TRPC4 PAM: inactive; TRPC6 activator: inactive; TRPC4 act: inactive; TRPC4 inh: inactive; TRPC6 inh: inactive

What do the screens show for `CN1CCCC(OC(=O)c2cc(Cl)cc(Cl)c2)C1` (stereo not given)?
TRPC4 PAM: inactive; TRPC6 activator: inactive; TRPC4 act: 193; TRPC4 inh: inactive; TRPC6 inh: inactive

Results for CCCCNC(=O)c1ccc2c(c1)C(=O)N(Cc1ccncc1)C2=O ?
TRPC4 PAM: inactive; TRPC6 activator: inactive; TRPC4 act: inactive; TRPC4 inh: inactive; TRPC6 inh: inactive

Results for CCN(CC)CCCNC(=S)N1CCN(c2nc3ccccc3n2CC)CC1 ?
TRPC4 PAM: 15; TRPC6 activator: inactive; TRPC4 act: inactive; TRPC4 inh: inactive; TRPC6 inh: inactive

What do the screens show for `CC1(C)Cc2ccccc2C(NNC(=O)c2ccc(Br)o2)=N1`?
TRPC4 PAM: inactive; TRPC6 activator: inactive; TRPC4 act: inactive; TRPC4 inh: inactive; TRPC6 inh: inactive

What do the screens show for `Cc1ccc2occ(/C=N/NC(=O)c3ccccc3O)c(=O)c2c1`?
TRPC4 PAM: inactive; TRPC6 activator: inactive; TRPC4 act: inactive; TRPC4 inh: inactive; TRPC6 inh: inactive

Results for COc1cccc(-n2cc(CNC(=O)C3CCC(=O)N(C4CC4)C3)cn2)c1 (stereo not given) ?
TRPC4 PAM: inactive; TRPC6 activator: inactive; TRPC4 act: inactive; TRPC4 inh: inactive; TRPC6 inh: inactive

Results for CCCCN(C(=O)c1ccc(S(=O)(=O)N2CCCCC2)cc1)C1CCS(=O)(=O)C1 (stereo not given) ?
TRPC4 PAM: inactive; TRPC6 activator: inactive; TRPC4 act: inactive; TRPC4 inh: inactive; TRPC6 inh: inactive
